Source: PubChem
This is a sample that favours compounds with a hit; in the whole collection about 4.7% have one here.
MC4R antag cAMP = human MC4R antagonism in cAMP assay | P32245 | inhibition, % at 6.5 µM | hit rate 0.48% among 360,000 | MC4R-expressing cells, MTII-stimulated cAMP, LANCE TR-FRET;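 active = inhibition above its plate's cutoff, the mean of tested wells on that plate plus 3 SD, cut at about 29% in these data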
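Test system: U2OS cells stably expressing human melanocortin 4 receptor (MC4R); also added: Melanotan II challenge; compound: 6.5 µM single dose; timing: 30-min compound preincubation, 1-h Melanotan II challenge, 1-h detection, room temperature; signal: Eu-cAMP/anti-cAMP TR-FRET, emission 671 nm; repeats: one well per compound, no replicates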
FXN GAA850 act = frataxin GAA850 promoter activation; hit rate 0.56% among 360,000; HEK293 lucGAA850 FXN promoter luciferase reporter, 24 h; percent of 10 µM SAHA response; activation, % at 6 µM; AID 540364;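 active = activation above the average of all compounds screened plus 3 SD, cutoff fixed separately per campaign, cut at about 7.5% in these data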
AHR act = activators of human aryl hydrocarbon receptor; P35869; AHR-responsive luciferase reporter cells, luminescence; activation, % at 5 µM; hit rate 2.5% among 320,000; in the data active = activation above about 47%
Target sequence (P35869 whole entry, looked up): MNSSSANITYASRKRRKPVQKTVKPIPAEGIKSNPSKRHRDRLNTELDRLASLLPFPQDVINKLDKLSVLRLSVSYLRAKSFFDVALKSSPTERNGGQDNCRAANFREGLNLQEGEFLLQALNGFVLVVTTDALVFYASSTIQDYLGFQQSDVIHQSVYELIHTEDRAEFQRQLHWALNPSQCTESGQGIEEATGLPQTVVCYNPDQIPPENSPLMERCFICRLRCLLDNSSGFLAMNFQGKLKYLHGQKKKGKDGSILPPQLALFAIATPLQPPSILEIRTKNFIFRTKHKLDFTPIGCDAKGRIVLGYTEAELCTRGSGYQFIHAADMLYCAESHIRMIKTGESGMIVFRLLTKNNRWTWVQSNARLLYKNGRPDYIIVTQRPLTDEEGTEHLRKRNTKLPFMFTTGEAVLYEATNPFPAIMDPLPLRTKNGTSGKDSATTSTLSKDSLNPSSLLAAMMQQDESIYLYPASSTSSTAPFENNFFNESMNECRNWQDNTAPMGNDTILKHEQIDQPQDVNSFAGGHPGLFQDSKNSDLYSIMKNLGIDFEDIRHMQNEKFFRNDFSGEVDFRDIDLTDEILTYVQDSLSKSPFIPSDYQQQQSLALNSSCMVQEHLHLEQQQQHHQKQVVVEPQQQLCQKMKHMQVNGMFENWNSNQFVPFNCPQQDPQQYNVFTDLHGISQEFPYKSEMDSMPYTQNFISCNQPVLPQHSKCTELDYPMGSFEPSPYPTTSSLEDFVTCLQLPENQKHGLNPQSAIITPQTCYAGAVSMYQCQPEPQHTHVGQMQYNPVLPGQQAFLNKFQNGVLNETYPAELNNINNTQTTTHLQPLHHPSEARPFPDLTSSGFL
m5-HT2A agonist = mouse HTR2A agonism via beta-arrestin recruitment | CHO-K1 mHTR2A beta-arrestin complementation, luminescence; percent of 30 µM serotonin response | activation, % at 7.6 µM | P35363 | hit rate 0.66% among 360,000;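 active = activation above a run cutoff, the mean activation of all tested compounds plus 3 SD, cut at about 14% in these data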
MC4R ag barr = activates human MC4R beta-arrestin recruitment | P32245 | U2OS MC4R beta-arrestin complementation, luminescence; percent of melanotan II response, DMSO zero | AID 540308 | activation, % at 8.9 µM | hit rate 0.98% among 360,000;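 active = activation above a per-plate cutoff, the mean activation of sample wells on that plate plus 3 SD, cut at about 8% in these data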
MC4R barr ag = human MC4R beta-arrestin agonism confirmation; hit rate 31% among 2,400; activation, % at 8.9 µM; AID 602192; shares compounds with MC4R ag barr; U2OS MC4R beta-arrestin recruitment, luminescence; scaled DMSO 0%, Melanotan II 100%;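 active = mean activation across replicates above the hit cutoff set in the earlier primary screen, cut at about 8% in these data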
MOR-DOR barr ag = counter-screen for MC4R agonists: agonists of mu-delta opioid heterodimer. activation, % at 9.2 µM. AID 602194. U2OS PathHunter beta-arrestin, beta-gal luminescence; percent of deltorphin B response, DMSO zero. hit rate 5.8% among 2,400. shares compounds with MC4R ag barr;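 active = mean activation across replicates exceeds the hit threshold derived in the earlier primary screen, cut at about 18% in these data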
A number is an active result; – = inactive; · = not tested or not shown.

SMILES	MC4R antag cAMP	FXN GAA850 act	AHR act	m5-HT2A agonist	MC4R ag barr	MC4R barr ag	MOR-DOR barr ag
C/C(=N\NC(=O)c1cccc2ccccc12)c1ccccn1	–	–	·	–	–	·	·
Cc1cccc(NC(=O)COC(=O)c2ccc(S(=O)(=O)N3CCCCCC3)cc2)c1	–	–	·	–	12	–	–
C(=NOCCc1ccccc1)c1ccccn1	–	–	·	–	–	·	·
COc1ccc(-c2nn(C)c(=O)c3ccccc23)cc1NC(=O)COc1ccc(C)cc1	–	–	–	–	21	–	–
COc1ccccc1NC(=O)Cn1c(C)nc2c(sc(=S)n2Cc2ccco2)c1=O	–	–	–	–	–	·	·
Cc1c(C)c2cc(Cl)c(OCC(=O)NC3CC(C)(C)NC(C)(C)C3)cc2oc1=O	–	–	–	–	–	·	·
Cc1c(NC(=O)COC(=O)CSc2ccc([N+](=O)[O-])cc2)c(=O)n(-c2ccccc2)n1C	–	–	–	–	–	·	·
CC(=O)c1ccc(OCc2cc(C(=O)NCCc3ccc(Cl)cc3)no2)cc1	–	–	–	–	14	–	–
COc1cc(OC)cc(C(=O)O/N=C(\N)c2cccc(C)c2)c1	–	–	–	–	–	·	·
CC1CCN(C2=C(NS(=O)(=O)c3ccccc3)C(=O)c3ccccc3C2=O)CC1	–	–	–	–	–	·	·
COc1ccc(CCN2C(=O)CS/C2=N\NC(=O)c2ccc(C(C)(C)C)cc2)cc1OC	–	–	–	–	–	·	·
O=C(NCc1ccc2c(c1)OCO2)Nc1ccc2ccccc2c1	–	–	–	–	11	–	–
NS(=O)(=O)c1cccc(NC(=O)CSc2nn(-c3ccccc3)c(=S)s2)c1	–	–	–	–	–	·	·
O=C(CC1(O)C(=O)Nc2ccc(Br)cc21)c1ccccc1 (stereo not given)	–	–	·	–	–	·	·
O=c1c2ccccc2nnn1CSc1nnc(Nc2ccccc2)s1	–	–	–	–	10	–	–
CN1CCC2(CC1)N=C(c1ccc(F)cc1)C(=S)N2C(=O)c1ccc(C(C)(C)C)cc1	–	–	–	–	11	–	–
CCn1nc(NC(=O)c2cccnc2)c2cc3cccc(C)c3nc21	–	–	68	–	17	–	–
O=C(c1ccoc1)N1CCN(c2cc(-c3cccnc3)nc3cc(-c4cccc(Cl)c4)nn23)CC1	–	–	·	–	11	–	–
CCOC(=O)C1(C)CCN1C(=O)c1cccc(C(F)(F)F)c1 (stereo not given)	–	–	·	–	–	·	·
CCn1cc(C(=O)NCc2cccc(C(F)(F)F)c2)c(=O)c2ccc(C)nc21	–	–	–	–	13.6	–	–
COc1ccc(N2C(=S)N=C(Nc3cccc(C)c3)C23CCCCC3)cc1	–	–	–	–	24	9.6	–
COc1ccc(C(=O)N/C(=C\c2ccco2)C(=O)OCc2ccco2)cc1	–	–	–	–	–	·	·
COc1ccccc1OCCn1cc(/C=C(\C#N)C(=O)NCc2ccco2)c2ccccc21	–	–	–	–	–	·	·
O=C(COC(=O)c1ccc(S(=O)(=O)N2CCCCC2)cc1)Nc1ccccc1Cl	–	–	·	–	23	–	–
CCc1ccc2[nH]cc(S(=O)(=O)c3ccc(C)c(C)c3)c(=O)c2c1	–	–	–	–	–	·	·
